Results: ChEMBL document CHEMBL3244000, “Aromatic hydroxylation of beta-adrenergic antagonists. Formation of 4'- and 5'-hydroxy-1-(isopropylamino)-3-[2'-allyloxy)phenoxy]-2-propanol from oxprenolol” (J Med Chem, 1979)

How the values were obtained:
[1] = Drug level in Sprague-Dawley rat urine treated with oxprenolol hydrochloride at 20 mg/kg, ip measured after 24 hrs by GC-CIMS analysis; format: ADME, organism-based; design: dose 20 mg/kg, route intraperitoneal; details: in vivo
Procedure, shortened: (§1)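 Six male Sprague-Dawley rats (120 g) were given oxprenolol hydrochloride ip at 20 mg/kg (4 mg/mL in sterile isotonic water). Urine was collected over 24 h in metabolic cages and pooled, then incubated overnight at 37 °C with 9200 units β-glucuronidase in pH 5.0 acetate buffer. Extract was methylated with diazomethane and TFA-derivatized. GC-CIMS monitored QM ions; isomer ratio was taken from the total ion current tracings.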

[2] = Drug level in Sprague-Dawley rat urine treated with oxprenolol hydrochloride at 20 mg/kg, ip measured after 24 hrs by GC-CIMS analysis in presence of beta-glucuronidase and CH2N2; format: ADME, organism-based; design: dose 20 mg/kg, route intraperitoneal; details: in vivo; procedure, shortened: as §1

Row | Drug excretion [1] | Drug excretion [2] | Structure (SMILES)
1 | metabolite_detected |  | C=CCOc1cc(O)ccc1OCC(O)CNC(C)C (centres undefined)
2 | metabolite_detected |  | C=CCOc1ccc(O)cc1OCC(O)CNC(C)C (centres undefined)
3 |  | metabolite_detected | C=CCOc1cc(OC)ccc1OCC(O)CNC(C)C (centres undefined)
4 |  | metabolite_detected | C=CCOc1ccc(OC)cc1OCC(O)CNC(C)C (centres undefined)
